The source of these data is ChEMBL document CHEMBL4673269, “Discovery of S64315, a Potent and Selective Mcl-1 Inhibitor” (J Med Chem, 2020).

Assay [1] concerns AMO1. Kind of assay: Antitumor activity against human AMO1 cells xenografted in CB-17 SCID mouse assessed as tumor growth inhibition at […] mg/kg, iv administered as bolus dose for 5 consecutive days measured on day 7 relative to control. It counts as functional. Particulars: time 7 day, read-out: TGI.
Assay [2] is described as follows: Inhibition of C-terminal TQ5WS-labelled QWAREIGAQLRRMADDLNAQY binding to human C-terminal Cy5-labelled Mcl-1 V321C/C286S mutant (171 to 321 residue) incubated for 2 hrs by fluorescence quenching assay.
Assay [3] has as its system AMO1. In words: Antitumor activity against human AMO1 cells xenografted in CB-17 SCID mouse assessed as time to reach tumor volume of 500 mm3 at […] mg/kg, iv administered as bolus dose for 5 consecutive days. It counts as functional. The note with it: time 5 day. (A xenograft is tissue or cells of one species grown in another, often human tumour cells in immunodeficient mice.)

In assay [4] the test system is AMO1. In words: Antitumor activity against human AMO1 cells xenografted in CB-17 SCID mouse assessed as maximum tumor growth inhibition at […] mg/kg, iv administered as bolus dose for 5 consecutive days measured on day 2 relative to control. It counts as functional. Details: scale not given: the % may be the effect or the level left. Particulars: time 5 day.
In assay [5] the test system is AMO1. Kind of assay: Antitumor activity against human AMO1 cells xenografted in CB-17 SCID mouse assessed as time to reach tumor volume of 500 mm3 at 25 mg/kg, iv administered as bolus dose for 5 consecutive days. Particulars: time 5 day. It counts as functional. In short, it runs like this: (§1)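 Female CB-17 SCID mice, 6−7 weeks old. 5 × 10⁶ AMO-1 cells in growth medium/Matrigel 50:50 injected subcutaneously in the right flank. Randomised at about 200 mm³, n = 8 to 10 per group. Dosed iv in 20% HPbCD–25 mM HCl, daily for 5 days or weekly for 4 weeks. Calipers 2−3 times weekly; volume = length × width²/2. TGI computed from median change in volume versus control; delay judged at median volume 500 mm³.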

Assay [6] has as its system AMO1. In words: Induction of apoptosis in human AMO1 cells xenografted in CB-17 SCID mouse assessed as increase in cleaved PARP level at 25 to 50 mg/kg, iv administered as bolus dose measured after 6 hrs by immunodetection analysis. It counts as functional, organism-based. The note with it: dose 25-50 mg/kg. In short, it runs like this:
(§2)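 SCID mice bearing subcutaneous AMO-1 tumours (about 200 mm³, n = 3 per group) received an iv bolus in 20% HPbCD–25 mM HCl. Tumours were harvested at set times (2, 6, 16 or 30 h), frozen and homogenised in lysis buffer. Cleaved PARP was measured by immunoassay (MSD apoptosis panel) and expressed as fold increase over untreated tumours.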

Assay [7] deals with AMO1. In words: Antitumor activity against human AMO1 cells xenografted in CB-17 SCID mouse assessed as tumor growth inhibition administered intravenously for 5 days measured post-last dose. It counts as functional, cell-based. Particulars: time 5.0 day. In short, it runs like this:
as §1

Assay [8] concerns AMO1. Kind of assay: Antitumor activity against human AMO1 cells xenografted in CB-17 SCID mouse assessed as time to reach tumor volume of 500 mm3 at 50 mg/kg, iv administered as bolus dose for 5 consecutive days. It counts as functional. The note with it: time 5 day. The gist of the method:
as §1

In assay [9] the test system is AMO1. Kind of assay: Antitumor activity against human AMO1 cells xenografted in CB-17 SCID mouse assessed as maximum tumor growth inhibition at 25 mg/kg, iv administered as bolus dose for 5 consecutive days measured on day 4 relative to control. It counts as functional. The note with it: time 5 day. Set-up: scale not given: the % may be the effect or the level left. In short, it runs like this:
as §1

The subject of assay [10] is AMO1. Kind of assay: Antitumor activity against human AMO1 cells xenografted in CB-17 SCID mouse assessed as maximum tumor growth inhibition at 50 mg/kg, iv administered as bolus dose for 5 consecutive days measured on day 2 relative to control. It counts as functional. Particulars: time 5 day. Set-up: scale not given: the % may be the effect or the level left. The gist of the method:
as §1

Assay [11] concerns AMO1. Kind of assay: Antitumor activity against human AMO1 cells xenografted in CB-17 SCID mouse assessed as tumor growth inhibition at 50 mg/kg, iv for 5 days measured on day 7 relative to control. It counts as functional. Particulars: time 7 day, read-out: TGI. The gist of the method: as §1
The test system of assay [12] is AMO1. Kind of assay: Induction of apoptosis in human AMO1 cells xenografted in CB-17 SCID mouse assessed as increase in cleaved PARP level administered intravenously as bolus dose measured after 6 to 16 hrs by immunodetection analysis. Particulars: dose 25-50 mg/kg, time lower 6.0 hrs, time upper […]. It counts as functional, organism-based. In short, it runs like this:
as §2

Assay [13] has as its system AMO1. In words: Antitumor activity against human AMO1 cells xenografted in CB-17 SCID mouse assessed as tumor growth inhibition at 25 mg/kg, iv for 5 days measured on day7 relative to control. It counts as functional. The note with it: time 7 day, read-out: TGI. The gist of the method: as §1
The test system of assay [14] is AMO1. In words: Induction of apoptosis in human AMO1 cells xenografted in CB-17 SCID mouse assessed as increase in cleaved PARP level at 25 to 50 mg/kg, iv administered as bolus dose measured after 30 hrs by immunodetection analysis. Particulars: dose 25-50 mg/kg. It counts as functional, organism-based. The gist of the method:
as §2

For assay [15], the system named is AMO1. In words: Antitumor activity against human AMO1 cells xenografted in CB-17 SCID mouse assessed as maximum tumor growth inhibition at 25 mg/kg, iv administered as bolus dose for 5 consecutive days measured on day 2 relative to control. It counts as functional. Set-up: scale not given: the % may be the effect or the level left. The note with it: time 5 day. In short, it runs like this:
as §1

Assay [16] concerns AMO1. Kind of assay: Antitumor activity against human AMO1 xenografted in CB-17 SCID mouse assessed as tumor growth suppression at 25 mg/kg, iv administered for 5 consecutive days and measured post-last dose. Particulars: time 5.0 day. It counts as functional, organism-based. The gist of the method: as §1
Assay [17] has as its system AMO1. Kind of assay: Antitumor activity against human AMO1 xenografted in CB-17 SCID mouse assessed as tumor growth suppression at 50 mg/kg, iv administered for 5 consecutive days measured after 5 weeks. It counts as functional, organism-based. In short, it runs like this: as §1

Structures are written as SMILES. Calls of active or inactive are those of the source. The rule behind the calls is not given here.

For the compound `Cc1ccncc1-c1nccc(COc2ccccc2C[C@@H](Oc2ncnc3sc(-c4ccc(F)cc4)c(-c4ccc(OCCN5CCN(C)CC5)c(Cl)c4C)c23)C(=O)O)n1`, the inhibition in vivo at […] with AMO1 [1] was 106%. Further, the Ki (as a rule, a measure of affinity in units of concentration, obtained from inhibition or displacement) in assay [2] is 0.73 nM. The Time in the assay on AMO1 [3] is 14 days. In addition, in the assay with AMO1 [4], the Activity stood at 132.4%.
As to `Cc1c(-c2c(-c3ccc(F)cc3)sc3ncnc(O[C@H](Cc4ccccc4OCc4cnccn4)C(=O)O)c23)ccc(OCCN2CCN(C)CC2)c1Cl`, the figures for the Time with AMO1 [5] and with AMO1 [8] were 7 days and 9 days, respectively. In addition, the outcome in the assay on AMO1 [6] was Active. The Activity result was “Dose-dependent effect” with AMO1 [7], 96.2% with AMO1 [9], 125.6% with AMO1 [10] and “Dose-dependent effect” in the assay on AMO1 [12]. For the same compound, in assay [2], the Ki worked out at 5 nM. Also, in the assay on AMO1 [11], the inhibition in vivo at 50 mg/kg worked out at 95%. Besides, the inhibition in vivo at 25 mg/kg in the assay with AMO1 [13] is 63.6%. The result in the assay with AMO1 [14] was inactive.
Consider `Cc1c(-c2c(-c3ccc(F)o3)sc3ncnc(O[C@H](Cc4ccccc4OCc4ccnn4C)C(=O)O)c23)ccc(OCCN2CCN(C)CC2)c1Cl`, for which the results for the Activity in the assay on AMO1 [15], with AMO1 [10] and in the assay on AMO1 [12] were 147.5%, 154.9% and “Dose-dependent effect”, respectively. Besides, the Time in the assay on AMO1 [5] came out at 23 days; in the assay on AMO1 [8], 53 days. The outcome in the assay on AMO1 [6] was Active. This compound showed an inhibition constant (Ki) in assay [2] of 0.86 nM. Moreover, the outcome with AMO1 [16], with AMO1 [17] and in the assay with AMO1 [14] was inactive. In the assay with AMO1 [11], the inhibition in vivo at 50 mg/kg stood at 130%. Besides, the inhibition in vivo at 25 mg/kg with AMO1 [13] came to 120%.
